In brackets after ≈: the same amount, converted by molar mass.
How the values were obtained:
[1] = tested on: Enterococcus faecalis; test: Antibacterial activity against vancomycin resistant Enterococcus faecalis NCTC 12201 assessed as bacterial growth inhibition incubated for overnight by microbroth dilution method; format: functional
How it was run: (§1)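 Microbroth dilution in Tryptic Soy Broth. DMSO stocks were diluted in TSB as 2-fold series. Overnight TSB cultures were back-diluted to OD 0.01 and mixed 1:1 with compound. Incubation was overnight at 37 °C. MIC is the lowest concentration with no visible growth (<0.1 OD600). DMSO at equivalent concentrations was checked.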

[2] = tested on: Staphylococcus aureus; test: Antibacterial activity against methicillin sensitive Staphylococcus aureus 1199B assessed as bacterial growth inhibition incubated for overnight by microbroth dilution method; format: functional; how it was run: as §1
[3] = tested on: Acinetobacter baumannii; test: Synergistic antibacterial activity against Acinetobacter baumannii AYE assessed as bacterial growth inhibition incubated for overnight in presence of PBMN by microbroth dilution method relative to control; format: functional
How it was run: (§2)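 Adapted broth microdilution in TSB. The test compound was in a 2-fold dilution series, with PMBN added at a fixed 30 µg/mL. Bacteria at OD 0.02 were added, and plates were incubated overnight at 37 °C. Growth/no growth was read as for the MIC (<0.1 OD600).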

[4] = tested on: Escherichia coli; test: Antibacterial activity against Escherichia coli NCTC 12923 assessed as bacterial growth inhibition incubated for overnight by microbroth dilution method; format: functional
How it was run: (§3)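 Broth microdilution in Tryptic Soy Broth. DMSO stocks were diluted in TSB as 2-fold series. Overnight TSB cultures were back-diluted to OD 0.01 and mixed 1:1 with compound. Incubation was overnight at 37 °C. MIC was the lowest concentration without visible growth (<0.1 OD600). DMSO vehicle was checked at equivalent concentrations.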

[5] = tested on: Pseudomonas aeruginosa; test: Synergistic antibacterial activity against Pseudomonas aeruginosa NCTC 13437 assessed as bacterial growth inhibition incubated for overnight in presence of PBMN by microbroth dilution method relative to control; format: functional; how it was run: as §2
[6] = tested on: Acinetobacter baumannii; test: Synergistic antibacterial activity against Acinetobacter baumannii AYE assessed as rifampicin MIC at <=0.25 times MIC incubated for overnight by microbroth dilution checkerboard assay; format: functional
How it was run: (§4)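 Checkerboard microdilution under MIC conditions (TSB, overnight, 37 °C). Two-fold series of each agent were combined on one plate before bacteria were added, and single-agent MICs were measured on the same plate. FIC = sum of combination MIC/alone MIC for each agent, taken from the most synergistic well. Three independent repeats, mean ± SD. ≤0.5 was taken as strong synergy and 0.5–<1 as weak.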

[7] = tested on: Enterococcus faecium; test: Antibacterial activity against vancomycin resistant Enterococcus faecium NCTC 12204 assessed as bacterial growth inhibition incubated for overnight by microbroth dilution method; format: functional; how it was run: as §1
[8] = tested on: Klebsiella pneumoniae; test: Synergistic antibacterial activity against […] Klebsiella pneumoniae M6 assessed as rifampicin MIC at <=0.25 times MIC incubated for overnight by microbroth dilution checkerboard assay; format: functional
How it was run: (§5)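 Checkerboard run under the MIC conditions (TSB, overnight, 37 °C). Antibiotic and lipoguanidine 2-fold series were combined on one plate before bacteria were added. Growth/no-growth was scored as for the MIC (<0.1 OD600). Single-agent MICs were measured on the same plates. Three independent repeats were done.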

[9] = tested on: Klebsiella pneumoniae; test: Synergistic antibacterial activity against Klebsiella pneumoniae NCTC 13368 assessed as bacterial growth inhibition incubated for overnight in presence of PBMN by microbroth dilution method relative to control; format: functional; how it was run: as §2
[10] = tested on: Acinetobacter baumannii; test: Synergistic antibacterial activity against Acinetobacter baumannii AYE assessed as fold change in rifampicin MIC at <=0.25 times MIC incubated for overnight by microbroth dilution checkerboard assay relative to rifampicin alone; format: functional; how it was run: as §4
[11] = tested on: Pseudomonas aeruginosa; test: Antibacterial activity against Pseudomonas aeruginosa NCTC 13437 assessed as bacterial growth inhibition incubated for overnight by microbroth dilution method; format: functional; how it was run: as §3
[12] = tested on: Pseudomonas aeruginosa; test: Synergistic antibacterial activity against Pseudomonas aeruginosa PAO1 assessed as fold change in rifampicin MIC at <=0.25 times MIC incubated for overnight by microbroth dilution checkerboard assay relative to rifampicin alone; format: functional
How it was run: (§6)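 Checkerboard microdilution in Tryptic Soy Broth, run like the MIC assay. Overnight TSB cultures were back-diluted to OD 0.01 and added 1:1 to the combined two-fold series of both agents, then incubated overnight at 37 °C. Growth/no-growth was called at <0.1 OD600. MICs alone were read on the same plates. FIC index came from the most synergistic well; three independent repeats, mean ± SD.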

[13] = tested on: Klebsiella pneumoniae; test: Antibacterial activity against ESBL Klebsiella pneumoniae NCTC 13368 assessed as bacterial growth inhibition incubated for overnight by microbroth dilution method
[14] = tested on: Staphylococcus aureus; test: Antibacterial activity against methicillin sensitive Staphylococcus aureus ATCC 9144 assessed as bacterial growth inhibition incubated for overnight by microbroth dilution method; format: functional; how it was run: as §1
[15] = tested on: Staphylococcus aureus; test: Antibacterial activity against methicillin resistant Staphylococcus aureus NCTC 13616 assessed as bacterial growth inhibition incubated for overnight by microbroth dilution method; format: functional; how it was run: as §1
[16] = tested on: Acinetobacter baumannii; test: Synergistic antibacterial activity against Acinetobacter baumannii ATCC 17978 assessed as rifampicin MIC at <=0.25 times MIC incubated for overnight by microbroth dilution checkerboard assay; format: functional; how it was run: as §4
[17] = tested on: Enterococcus faecalis; test: Antibacterial activity against vancomycin sensitive Enterococcus faecalis NCTC 775 assessed as bacterial growth inhibition incubated for overnight by microbroth dilution method
[18] = tested on: Acinetobacter baumannii; test: Synergistic antibacterial activity against Acinetobacter baumannii ATCC 17978 assessed as fold change in rifampicin MIC at <=0.25 times MIC incubated for overnight by microbroth dilution checkerboard assay relative to rifampicin alone; format: functional; how it was run: as §4
[19] = tested on: Acinetobacter baumannii; test: Synergistic antibacterial activity against Acinetobacter baumannii ATCC 17978 assessed as bacterial growth inhibition incubated for overnight in presence of PBMN by microbroth dilution method relative to control; format: functional; how it was run: as §2
[20] = tested on: Pseudomonas aeruginosa; test: Synergistic antibacterial activity against Pseudomonas aeruginosa PAO1 assessed as rifampicin MIC at <=0.25 times MIC incubated for overnight by microbroth dilution checkerboard assay; format: functional; how it was run: as §6
[21] = tested on: Klebsiella pneumoniae; test: Antibacterial activity against Klebsiella pneumoniae M6 assessed as bacterial growth inhibition incubated for overnight by microbroth dilution method
[22] = tested on: Acinetobacter baumannii; test: Antibacterial activity against Acinetobacter baumannii ATCC 17978 assessed as bacterial growth inhibition incubated for overnight by microbroth dilution method; format: functional; how it was run: as §3
[23] = tested on: Klebsiella pneumoniae; test: Synergistic antibacterial activity against Klebsiella pneumoniae M6 assessed as bacterial growth inhibition incubated for overnight in presence of PBMN by microbroth dilution method relative to control; format: functional; how it was run: as §2
[24] = tested on: Klebsiella pneumoniae; test: Synergistic antibacterial activity against Klebsiella pneumoniae NCTC 13368 assessed as fold change in rifampicin MIC at <=0.25 times MIC incubated for overnight by microbroth dilution checkerboard assay relative to rifampicin alone; format: functional; how it was run: as §5
[25] = tested on: Pseudomonas aeruginosa; test: Synergistic antibacterial activity against Pseudomonas aeruginosa NCTC 13437 assessed as rifampicin MIC at <=0.25 times MIC incubated for overnight by microbroth dilution checkerboard assay; format: functional; how it was run: as §6
[26] = tested on: Escherichia coli; test: Synergistic antibacterial activity against Escherichia coli NCTC 12923 assessed as fold change in rifampicin MIC at <=0.25 times MIC incubated for overnight by microbroth dilution checkerboard assay relative to rifampicin alone; format: functional; how it was run: as §4
[27] = tested on: Pseudomonas aeruginosa; test: Synergistic antibacterial activity against Pseudomonas aeruginosa NCTC 13437 assessed as fold change in rifampicin MIC at <=0.25 times MIC incubated for overnight by microbroth dilution checkerboard assay relative to rifampicin alone; format: functional; how it was run: as §6
[28] = tested on: Escherichia coli; test: Synergistic antibacterial activity against Escherichia coli NCTC 12923 assessed as rifampicin MIC at <=0.25 times MIC incubated for overnight by microbroth dilution checkerboard assay; format: functional; how it was run: as §4
[29] = tested on: Klebsiella pneumoniae; test: Synergistic antibacterial activity against Klebsiella pneumoniae NCTC 13368 assessed as rifampicin MIC at <=0.25 times MIC incubated for overnight by microbroth dilution checkerboard assay; format: functional; how it was run: as §4
[30] = tested on: Escherichia coli; test: Synergistic antibacterial activity against Escherichia coli NCTC 12923 assessed as bacterial growth inhibition incubated for overnight in presence of PBMN by microbroth dilution method relative to control; format: functional; how it was run: as §2
[31] = tested on: Pseudomonas aeruginosa; test: Antibacterial activity against Pseudomonas aeruginosa PAO1 assessed as bacterial growth inhibition incubated for overnight by microbroth dilution method; format: functional; how it was run: as §3
[32] = tested on: Acinetobacter baumannii; test: Antibacterial activity against Acinetobacter baumannii AYE assessed as bacterial growth inhibition incubated for overnight by microbroth dilution method; format: functional; how it was run: as §3
[33] = tested on: Pseudomonas aeruginosa; test: Synergistic antibacterial activity against Pseudomonas aeruginosa PAO1 assessed as bacterial growth inhibition incubated for overnight in presence of […] by microbroth dilution method relative to control; format: functional
How it was run: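 Fixed-concentration combination MIC in TSB. The first agent was set in a two-fold dilution series (100 µL/well), then 50 µL/well of the second agent at a fixed concentration was added; PMBN was fixed at 30 µg/mL. Bacteria at OD 0.02 (50 µL) went into 150 µL of compounds, overnight at 37 °C. MIC was the lowest concentration without visible growth (<0.1 OD600).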

[34] = tested on: Staphylococcus aureus; test: Antibacterial activity against methicillin resistant Staphylococcus aureus USA 300 assessed as bacterial growth inhibition incubated for overnight by microbroth dilution method; format: functional; how it was run: as §1

With `CCCCC/C=C\C/C=C\CCCCCCCCNC(=N)NCCCCCCCCNC(=N)N` the MIC [1] was 4 µg/mL (≈ 8.39 µM), the MIC [2] was 2 µg/mL (≈ 4.19 µM) and the “inhibition (INH)” value [3] was under 20%. For the same molecule, the MIC [4] was 8 µg/mL (≈ 16.8 µM), the “inhibition (INH)” value [5] was under 20% and the MIC [6] was 1 µg/mL. For the same molecule, the MIC [7] was 2 µg/mL (≈ 4.19 µM), the MIC [8] was 0.5 µg/mL and the “inhibition (INH)” value [9] was under 20%. The “fold change (FC)” value [10] was “>=4”, the MIC [11] was over 128 µg/mL and the “fold change (FC)” value [12] was 0. The MIC [13] was 32 µg/mL (≈ 67.1 µM), the MIC [14] was 2 µg/mL (≈ 4.19 µM) and the MIC [15] was 4 µg/mL (≈ 8.39 µM). For the same molecule, the MIC [16] was 1 µg/mL, the MIC [17] was 4 µg/mL (≈ 8.39 µM) and the “fold change (FC)” value [18] was “>=4”. For the same molecule, the “inhibition (INH)” value [19] was under 20%, the MIC [20] was 16 µg/mL and the MIC [21] was 16 µg/mL (≈ 33.6 µM). The MIC [22] was 4 µg/mL (≈ 8.39 µM), the “inhibition (INH)” value [23] was under 20% and the “fold change (FC)” value [24] was “>=4”. The MIC [25] was 16 µg/mL, the “fold change (FC)” value [26] was 0 and the “fold change (FC)” value [27] was 0. For the same molecule, the MIC [28] was 8 µg/mL, the MIC [29] was 8 µg/mL and the “inhibition (INH)” value [30] was under 20%. The MIC [31] was over 128 µg/mL, the MIC [32] was 16 µg/mL (≈ 33.6 µM) and the “inhibition (INH)” value [33] was under 20%. For the same molecule, the MIC [34] was 2 µg/mL (≈ 4.19 µM).

Source: ChEMBL document CHEMBL5357066, “Development of Novel Membrane Disrupting Lipoguanidine Compounds Sensitizing Gram-Negative Bacteria to Antibiotics” (ACS Med Chem Lett, 2024)
